From PubChem BioAssay
In the library only some 1% were active in any assay of this set; here they are far more common.
INS-1E GSIS act = GLuc luminescence reporter in INS-1E cells, primary screen for activators of glucose-dependent secretion of insulin. INS-1E GLuc reporter insulin secretion, 2-3 h. activation, % at 16.6 µM. hit rate 0.61% among 370,000;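 active = lowest replicate activation of at least 40%, so every replicate reaches that level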
XiGFP reactiv = activators of inactive X chromosome reactivation, primary screen, imaging, XiGFP fibroblasts, GFP high-content imaging, set 2; XiGFP mouse fibroblasts, % GFP-positive cells imaging, 3 d; cells co-treated with 5-aza-dC sensitizer; scaled so ellipticine positive control = 100%; activation, % at 7.58 µM; hit rate 0.055% among 360,000; AID 743238, 2013;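 active = mean normalized replicate activation at least 10% and every replicate at or above 10%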
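System: XiGFP fibroblasts, SV40-immortalized. Medium: DMEM plus 5-aza-dC sensitizer. Doses: single point. Timing: 3 d treatment, 15 min room-temperature fixation. Control set: ellipticine 6 µM.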
GAA850 FXN act = FXN promoter activators, primary screen, cell-based, luciferase luminescence, HEK293 lucGAA850; AID 540364, 2011; hit rate 0.56% among 360,000; activation, % at 6 µM; HEK293 lucGAA850 FXN promoter luciferase reporter, 24 h; percent of 10 µM SAHA response;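 active = activation above the average of all compounds screened plus 3 SD, cutoff fixed separately per campaign, cut at about 7.5% in these data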
CaV13 ICDI inh = Disruptors of the CACNA1D IQ motif to Ca2+-dependent inactivation inhibitor domain association, primary screening, Förster resonance energy transfer in intact living …; HEK cells, CFP/YFP FRET ICDI-IQ, plate reader, 10 min; percent FRET-ratio fall versus neutral wells; hit rate 0.098% among 340,000; inhibition, % at 12.3 µM;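 active = mean replicate inhibition of at least 30% and at least 1% of replicates passing that level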
GAA30 counter = GAA30 FXN promoter activators, confirmation, counter-screen for GAA850 frataxin promoter activator project, cell-based, luminescence, HEK293, lucGAA30, triplicate; hit rate 66% among 1,900; shares compounds with GAA850 FXN act; HEK293 lucGAA30 FXN promoter luciferase, 24 h; DMSO = 0%, 5 µM ipriflavone = 100%; AID 588350, 2011; activation, % at 6 µM;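 active = mean activation above the mean of solvent-only control wells plus 3 SD, cut at about 22% in these data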;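 also: counterscreen of GAA850 promoter hits where activity marks nonselective or luminescence artifacts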
FXN GAA850 conf = FXN GAA850 promoter activators in reporter cells, confirmation, cell-based, luminescence, HEK293 lucGAA850, triplicate. shares compounds with GAA850 FXN act. activation, % at 6 µM. HEK293 lucGAA850 FXN promoter luciferase reporter, 24 h; 100% = activation by SAHA. hit rate 86% among 1,900;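 active = mean activation above a set limit taken from the primary screen, cut at about 8% in these data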
Large screens that a line does not name were inactive (follow-up assays come after a bar, where shown).

Cc1cccc(Nc2n[nH]c(C)c2[N+](=O)[O-])c1	GAA850 FXN act 8.7 (no result: XiGFP reactiv) | GAA30 counter 92 | FXN GAA850 conf 37
Cc1noc(C)c1NC(=O)N(C)C[C@H]1Oc2c(NC(=O)C3CCCCC3)cccc2C(=O)N([C@@H](C)CO)C[C@H]1C	none (no result: GAA850 FXN act, CaV13 ICDI inh)
Cc1ccc(S(=O)(=O)CCC(=O)Nc2cccc(S(=O)(=O)N3CCCCCC3)c2)cc1	none
CC(=O)N1CCC(=NNC(=O)c2cccs2)CC1	GAA850 FXN act 8.7 (no result: XiGFP reactiv) | GAA30 counter inactive | FXN GAA850 conf inactive
C[C@@]12C(=O)N(CCc3c[nH]c4ccccc34)CC(=O)N1[C@H]1c3ccccc3OC[C@@H]1[C@@H]2c1ccccc1	GAA850 FXN act 7.7 | GAA30 counter inactive | FXN GAA850 conf 8.5
COCC(=O)N(C)C[C@H]1Oc2ncc(C#Cc3ccccc3)cc2C(=O)N([C@H](C)CO)C[C@@H]1C	none (no result: GAA850 FXN act, CaV13 ICDI inh)
NC(=S)N=Nc1c(O)n(Cc2ccccc2)c2ccccc12	none
COc1cccc(-n2cnc3sc(C)c(C)c3c2=O)c1	GAA850 FXN act 9.3 (no result: XiGFP reactiv) | GAA30 counter 59 | FXN GAA850 conf 24
O=C(CCl)Nc1ccc(N2CCCCCC2)cc1	GAA850 FXN act 7.7 | GAA30 counter inactive | FXN GAA850 conf 29
Fc1cccc(Cn2ccc(-c3ccc4c(c3)OCO4)n2)c1	GAA850 FXN act 9.4 (no result: INS-1E GSIS act, XiGFP reactiv) | GAA30 counter 84 | FXN GAA850 conf 25
COc1ccc(OC)c(/C=N/N(C)c2ccccc2)c1	GAA850 FXN act 7.9 (no result: INS-1E GSIS act, XiGFP reactiv) | GAA30 counter 127 | FXN GAA850 conf 43
ClC(/C=N/n1cnnc1)=C/c1ccccc1	GAA850 FXN act 7.8 | GAA30 counter 59 | FXN GAA850 conf 30
CCOc1ncccc1C(=O)OCC(=O)NCCc1ccccc1	none (no result: XiGFP reactiv)
O=C(Nc1ccccc1)Nc1ccc2c(c1)[C@@H]1C[C@@H](CC(=O)N3CCCCC3)O[C@@H](CO)[C@@H]1O2	none (no result: GAA850 FXN act, CaV13 ICDI inh)
CS(=O)(=O)c1ccc(S(=O)CC(=O)OCc2ccccc2)c([N+](=O)[O-])c1 (configuration not stated)	INS-1E GSIS act 81, XiGFP reactiv inconclusive, GAA850 FXN act 95 | GAA30 counter inactive | FXN GAA850 conf inactive
c1ccc(Cc2nc3ccccc3s2)cc1	none
C[C@@H]1CCCCO[C@H](CN(C)C(=O)Nc2ccccc2)[C@H](C)CN([C@@H](C)CO)C(=O)c2cc(NC(=O)c3ccncc3)ccc2O1	none (no result: GAA850 FXN act, CaV13 ICDI inh)
C=CCn1c(SC(C)C(=O)NCCC2=CCCCC2)nc2ccccc2c1=O (configuration not stated)	GAA850 FXN act 10 (no result: INS-1E GSIS act, XiGFP reactiv, CaV13 ICDI inh) | GAA30 counter inactive | FXN GAA850 conf 9.5
Cc1cc(C)c2c(c1)C1(OCCO1)C(=O)N2	none
O=c1oc(-c2ccc(O)c(O)c2)cc2cccc(O)c12	GAA850 FXN act 13 (no result: XiGFP reactiv, CaV13 ICDI inh) | GAA30 counter 129 | FXN GAA850 conf 46
O=C(/C=N\O)NCCCNCc1ccccc1	GAA850 FXN act 21 (no result: XiGFP reactiv) | GAA30 counter 26 | FXN GAA850 conf 9.0
COC(=O)[C@]12C(=O)C(C)=C(O)[C@@]1(C)C(C)=CC1[C@@]34CC[C@@H](OC(C)=O)C(C)(C)C3C(C[C@]12C)OC4=O (some centres not stated)	GAA850 FXN act 8.8 (no result: XiGFP reactiv, CaV13 ICDI inh) | GAA30 counter inactive | FXN GAA850 conf inactive
CCOC(=O)c1c(CSc2ccc(C)cc2)n(C)c2cc(Br)c(O)c(CN(C)C)c12	GAA850 FXN act 11 | GAA30 counter inactive | FXN GAA850 conf 15
O=C(C1CC1)N1CC(=O)N2[C@H](C1)[C@H](c1ccc(Br)cc1)[C@@H]2CO	none (no result: GAA850 FXN act, CaV13 ICDI inh)
CC[C@@]12C(=O)N(c3cccc(Br)c3)C(=O)N1[C@H](c1ccc(F)cc1)[C@@H]1C(=O)N(C3CCCCC3)C(=O)[C@@H]12	GAA850 FXN act 8.4 | GAA30 counter inactive | FXN GAA850 conf 12
CCC(=O)N1[C@H](CO)[C@H](c2ccccc2)C12CN(C(=O)c1ccc(F)cc1)C2	none (no result: GAA850 FXN act, CaV13 ICDI inh)
COc1ccccc1NC(=O)N1CC(=O)N2[C@@H](CO)[C@H](c3ccc(C#Cc4ccccc4)cc3)[C@@H]2C1	none (no result: GAA850 FXN act, CaV13 ICDI inh)
CCSc1nc2sc3c(c2c(=O)n1CC)CC(C)(C)OC3	none (no result: INS-1E GSIS act, XiGFP reactiv)
C[C@@H]1CN([C@H](C)CO)C(=O)c2cccc(NC(=O)C3CCOCC3)c2O[C@H]1CN(C)Cc1ccc2c(c1)OCO2	none (no result: GAA850 FXN act, CaV13 ICDI inh)
Cc1c(CCOC(=O)C23CC4CC(CC(C)(C4)C2)C3)sc[n+]1CC(=O)c1ccccc1	GAA850 FXN act 8.3 (no result: INS-1E GSIS act) | GAA30 counter 31 | FXN GAA850 conf 20
Clc1nc(Cl)c2ncn(-c3ccccc3)c2n1	none
Cc1c(CCOC(=O)CC23CC4CC(CC(C)(C4)C2)C3)sc[n+]1CC(=O)c1ccccc1	GAA850 FXN act 9.7 | GAA30 counter inactive | FXN GAA850 conf 14
O=C(NN=C1C2CC3CC(C2)CC1C3)c1cccs1	GAA850 FXN act 8.8 (no result: XiGFP reactiv, CaV13 ICDI inh) | GAA30 counter 24 | FXN GAA850 conf 11
N#Cc1ccccc1OCc1nnc(-c2ccccc2Br)o1	GAA850 FXN act 8.8 | GAA30 counter 102 | FXN GAA850 conf 41
C[C@@H]1CN([C@@H](C)CO)C(=O)c2cc(NC(=O)c3ccncc3)ccc2O[C@@H](C)CCCCO[C@@H]1CN(C)C(=O)NC1CCCCC1	none (no result: GAA850 FXN act, CaV13 ICDI inh)
CC(=O)c1ccc(N=Nc2ccc(C)cc2)cc1	none
CCCOC(=O)c1c(N)sc(C(=O)OCC)c1C	GAA850 FXN act 14 (no result: XiGFP reactiv) | GAA30 counter 64 | FXN GAA850 conf 25
CCOC(=O)c1c(CSc2ccsc2)n(C)c2cc(Br)c(O)c(CN(C)C)c12	GAA850 FXN act 7.8 | GAA30 counter inactive | FXN GAA850 conf inactive
N#CC(=C1CCCC1)c1nc(-c2ccccc2)cs1	GAA850 FXN act 9.5 (no result: INS-1E GSIS act, XiGFP reactiv, CaV13 ICDI inh) | GAA30 counter 111 | FXN GAA850 conf 39
Cc1noc(C)c1NC(=O)N[C@@H]1CC[C@@H](CCNC(=O)C2CCC2)O[C@H]1CO	none (no result: GAA850 FXN act, CaV13 ICDI inh)
Cc1ccccc1Cn1ccc(-c2ccc3c(c2)OCO3)n1	none (no result: INS-1E GSIS act, XiGFP reactiv)
C[C@@]12C(=O)N(CC3CCCO3)CC(=O)N1[C@H]1c3ccccc3OC[C@@H]1[C@@H]2c1ccccc1 (some centres not stated)	GAA850 FXN act 12 | GAA30 counter inactive | FXN GAA850 conf 14
C/C=C/c1ccc([C@@H]2[C@@H](CO)N(C(C)=O)C23CN(C(=O)c2cnccn2)C3)cc1	none (no result: GAA850 FXN act, CaV13 ICDI inh)
Cc1cccc(-n2cnc3sc(C)c(C)c3c2=O)c1	none
COc1cc(/C=N/Nc2ccnc(=O)[nH]2)ccc1O	GAA850 FXN act 7.7 | GAA30 counter 31 | FXN GAA850 conf inactive
